Reference: ChEMBL document CHEMBL3259627, “Allosteric inhibition of human factor XIa: discovery of monosulfated benzofurans as a class of promising inhibitors” (J Med Chem, 2014)
Active and inactive are the calls of the source. The calls are words filed in the database; no cut-off is given here.

How the values were obtained:
Coagulation factor XI [1] = target: T1, Coagulation factor XI (Homo sapiens, UniProt P03951); assay: Inhibition of full-length human factor-11a-mediated S-2366 hydrolysis preincubated for 10 mins followed by substrate addition by spectrophotometric analysis
T1 sequence (P03951 19-387 limits assumed): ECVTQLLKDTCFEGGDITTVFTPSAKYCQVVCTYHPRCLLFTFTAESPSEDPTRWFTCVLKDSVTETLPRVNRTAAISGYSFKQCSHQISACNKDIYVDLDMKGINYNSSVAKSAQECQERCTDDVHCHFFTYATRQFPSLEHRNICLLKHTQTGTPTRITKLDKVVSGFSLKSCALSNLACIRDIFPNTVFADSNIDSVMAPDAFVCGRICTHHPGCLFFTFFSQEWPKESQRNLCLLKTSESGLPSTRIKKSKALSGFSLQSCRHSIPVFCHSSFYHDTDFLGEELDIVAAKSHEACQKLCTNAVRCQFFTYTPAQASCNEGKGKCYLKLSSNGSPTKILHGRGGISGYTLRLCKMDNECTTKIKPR
T1 sequence (P03951 388-625 limits assumed): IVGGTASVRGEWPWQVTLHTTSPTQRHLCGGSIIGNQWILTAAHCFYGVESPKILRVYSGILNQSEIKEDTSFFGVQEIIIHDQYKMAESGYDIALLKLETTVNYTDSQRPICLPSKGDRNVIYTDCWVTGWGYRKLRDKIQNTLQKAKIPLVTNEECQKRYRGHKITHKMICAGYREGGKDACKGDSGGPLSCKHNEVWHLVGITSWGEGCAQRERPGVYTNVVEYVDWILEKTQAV
Summary of the method: (§1)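 Dose-response run in the same Tris pH 7.4 buffer with NaCl, PEG8000 and Tween80. Serial 2/3 or 5/6 inhibitor dilutions were preincubated 10 min at 37 °C with fXIa (0.765 nM final). S-2366 was then added (330 μM final) and the initial A405 rate read. Residual activity versus log[I] was fitted to a logistic equation for IC50, Hill slope, YM and Y0. At least two measurements; ± SD.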

Coagulation factor XI [2] = target: T1, Coagulation factor XI; assay: Inhibition of full-length human factor-11a-mediated S-2366 hydrolysis preincubated for 10 mins followed by substrate addition by spectrophotometric analysis relative to control; summary of the method: as §1
Coagulation factor XI [3] = target: T1, Coagulation factor XI; assay: Inhibition of full-length human factor-11a-mediated S-2366 hydrolysis assessed as reduction in residual activity at 300 uM preincubated for 10 mins followed by substrate addition by spectrophotometric analysis relative to control
Summary of the method: (§2)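 Single-point screen: inhibitor (300 μM final) incubated with fXIa (0.765 nM final) in 0.05 M Tris-HCl pH 7.4, 0.15 M NaCl, 0.1% PEG8000, 0.02% Tween80, 10 min at 37 °C. S-2366 then added (330 μM final) and the initial rate taken from A405 rise (<10% conversion). Residual activity (%) is the rate ratio with versus without inhibitor. At least duplicate; mean ± SD.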

Coagulation factor XI [4] = target: T1, Coagulation factor XI; assay: Activation of full-length human factor-11a-mediated S-2366 hydrolysis at 300 uM preincubated for 10 mins followed by substrate addition by spectrophotometric analysis relative to control; parameters: scale not given: the % may be the effect or the level left; summary of the method: as §2
Coagulation factor XI [5] = target: T1, Coagulation factor XI; assay: Inhibition of full-length human factor-11a-mediated S-2366 hydrolysis at 300 uM preincubated for 10 mins followed by substrate addition by spectrophotometric analysis relative to control; summary of the method: as §2
Coagulation factor XI [6] = target: T1, Coagulation factor XI; assay: Binding affinity to fluorescein-EGR-labeled human factor-11a by fluorescence spectroscopic analysis
Summary of the method: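 fXIa active-site labeled with fluorescein-EGR (74 nM) in Tris pH 7.4 buffer without Tween80 at 37 °C. Excitation at 480 nm, emission recorded at 522 nm during ligand titration. ΔF/F0 versus ligand concentration was fitted to a quadratic binding equation to give the dissociation constant.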

Coagulation factor XI [7] = target: T1, Coagulation factor XI
Coagulation factor XI [8] = target: T1, Coagulation factor XI; assay: Inhibition of human factor-11a catalytic domain-mediated S-2366 hydrolysis preincubated for 10 mins followed by substrate addition by spectrophotometric analysis
Summary of the method: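 Recombinant fXIa catalytic domain (0.765 nM final) in 0.05 M Tris-HCl pH 7.4, 0.15 M NaCl, 0.1% PEG8000, 0.02% Tween80. Incubated 10 min at 37 °C with serial inhibitor dilutions (2/3 or 5/6 decrements), then S-2366 added to 330 μM final. Initial A405 rate gives residual activity; IC50 from logistic fit versus log[I]; at least two measurements.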

Row | Structure (SMILES) | IC50 (Coagulation factor XI [1]) [µM] | Efficacy (Coagulation factor XI [2]) [%] | Activity (Coagulation factor XI [3]) [%] | other results
1 | CCOC(=O)C1Cc2cc(OS(=O)(=O)O)c(OS(=O)(=O)O)cc2CN1C(=O)c1ccc(OS(=O)(=O)O)c(OS(=O)(=O)O)c1 (stereo unspecified) | – | – | – | Activity (Coagulation factor XI [4]): 20%
2 | CCOC(=O)c1c(C)oc2cc(OC)c(OCc3oc4cc(OC)c(OCc5oc6cc(OC)c(OS(=O)(=O)O)cc6c5C(=O)OC)cc4c3C(=O)OCC)cc12 | 14.9 | 100 | > 50 | –
3 | CCOC(=O)c1c(C)oc2cc(OC)c(OCc3oc4cc(OC)c(OCc5oc6cc(OS(=O)(=O)O)c(OC)cc6c5C(=O)OCC)cc4c3C(=O)OCC)cc12 | – | – | – | inhibition (Coagulation factor XI [5]): inactive
4 | CCOC(=O)c1c(C)oc2cc(OC)c(OCc3oc4cc(OC)c(OCc5oc6cc(OCC)c(OS(=O)(=O)O)cc6c5C(=O)OCC)cc4c3C(=O)OCC)cc12 | 0.82 | 100 | > 50 | Kd (Coagulation factor XI [6]): 1.2 µM; KSV (Coagulation factor XI [7]): 2.3; IC50 (Coagulation factor XI [8]): 49 µM
5 | N#Cc1c(SCC(=O)c2cccc(OS(=O)(=O)O)c2OS(=O)(=O)O)nc([N+](=O)[O-])c(C#N)c1-c1ccc(Oc2ccccc2)cc1 | 109 | 100 | > 50 | –
6 | O=C(c1cc(OS(=O)(=O)O)cc(OS(=O)(=O)O)c1)N1CCc2cc(OS(=O)(=O)O)c(OS(=O)(=O)O)cc2C1 | – | – | – | Activity (Coagulation factor XI [4]): 20%
7 | O=C(c1cc(OS(=O)(=O)O)c(OS(=O)(=O)O)c(OS(=O)(=O)O)c1)N1CCc2cc(OS(=O)(=O)O)c(OS(=O)(=O)O)cc2C1 | – | – | – | Activity (Coagulation factor XI [4]): 20%
8 | O=C(O)C1Cc2cc(OS(=O)(=O)O)c(OS(=O)(=O)O)cc2CN1C(=O)c1cc(OS(=O)(=O)O)c(OS(=O)(=O)O)c(OS(=O)(=O)O)c1 (stereo unspecified) | – | – | – | Activity (Coagulation factor XI [4]): 20%
9 | C=CCOC(=O)c1c(C)oc2cc(OC)c(OCc3oc4cc(OC)c(OCc5oc6cc(OC)c(OS(=O)(=O)O)cc6c5C(=O)OCC)cc4c3C(=O)OCC)cc12 | 29.9 | 100 | > 50 | –
10 | O=C(Nc1ccc(OS(=O)(=O)O)cc1)c1cccc(N2C(=O)c3ccc(C(=O)Nc4ccc(OS(=O)(=O)O)cc4)cc3C2=O)c1 | 122 | 100 | > 50 | –
11 | CCOC(=O)c1c(C)oc2cc(OC)c(OCc3oc4cc(OC)c(OCc5oc6cc(OC)c(OS(=O)(=O)O)cc6c5C(=O)OCC)cc4c3C(=O)OCC)cc12 | 6.4 | 100 | > 50 | –
12 | CCOC(=O)c1c(C)oc2cc(OCc3oc4cc(OC)c(OS(=O)(=O)O)cc4c3C(=O)OCC)c(OC)cc12 | – | – | – | inhibition (Coagulation factor XI [5]): inactive
13 | CCOC(=O)c1c(C)oc2cc(OC)c(OCc3oc4cc(OC)c(OCc5oc6cc(OC(C)C)c(OS(=O)(=O)O)cc6c5C(=O)OCC)cc4c3C(=O)OCC)cc12 | 47.2 | 100 | > 50 | –

Second part, led by results:

Row | IC50 (Coagulation factor XI [1]) [µM] | Efficacy (Coagulation factor XI [2]) [%] | Activity (Coagulation factor XI [3]) [%] | Structure (SMILES) | other results
14 | 99 | 100 | > 50 | CCOC(=O)c1c(C)oc2cc(OC)c(OCc3oc4cc(OC)c(OCc5oc6cc(OC)c(OCc7oc8cc(OC)c(OS(=O)(=O)O)cc8c7C(=O)OCC)cc6c5C(=O)OCC)cc4c3C(=O)OCC)cc12 | –
15 | 384 | 100 | – | CCOC(=O)c1c(COc2cc3c(C(=O)OCC)c(COc4cc5c(C(=O)O)c(C)oc5cc4OC)oc3cc2OC)oc2cc(OC)c(O)cc12 | inhibition (Coagulation factor XI [5]): 50%
16 | 9.7 | 100 | > 50 | COC(=O)c1c(C)oc2cc(OC)c(OCc3oc4cc(OC)c(OS(=O)(=O)O)cc4c3C(=O)OC)cc12 | –
17 | 29.9 | 100 | > 50 | CCOC(=O)c1c(COc2cc3c(C(=O)O)c(C)oc3cc2OC)oc2cc(OC)c(OCc3oc4cc(OC)c(OS(=O)(=O)O)cc4c3C(=O)OCC)cc12 | –
18 | 7.5 | 100 | > 50 | CCOC(=O)c1c(C)oc2cc(OC)c(OCc3oc4cc(OCC)c(OS(=O)(=O)O)cc4c3C(=O)OCC)cc12 | Kd (Coagulation factor XI [6]): 4.5 µM
